Assay results from ChEMBL document CHEMBL1124440, “Resolved N,N-dialkylated 2-amino-8-hydroxytetralins: stereoselective interactions with 5-HT1A receptors in the brain” (J Med Chem, 1989).

How the values were obtained:
[1] = target: T1, Tryptophan 5-hydroxylase 1 (Rattus norvegicus) (UniProt P09810); test: Approximate dose levels for a half maximal reduction of 5-HTP levels; format: functional
T1 sequence (whole entry): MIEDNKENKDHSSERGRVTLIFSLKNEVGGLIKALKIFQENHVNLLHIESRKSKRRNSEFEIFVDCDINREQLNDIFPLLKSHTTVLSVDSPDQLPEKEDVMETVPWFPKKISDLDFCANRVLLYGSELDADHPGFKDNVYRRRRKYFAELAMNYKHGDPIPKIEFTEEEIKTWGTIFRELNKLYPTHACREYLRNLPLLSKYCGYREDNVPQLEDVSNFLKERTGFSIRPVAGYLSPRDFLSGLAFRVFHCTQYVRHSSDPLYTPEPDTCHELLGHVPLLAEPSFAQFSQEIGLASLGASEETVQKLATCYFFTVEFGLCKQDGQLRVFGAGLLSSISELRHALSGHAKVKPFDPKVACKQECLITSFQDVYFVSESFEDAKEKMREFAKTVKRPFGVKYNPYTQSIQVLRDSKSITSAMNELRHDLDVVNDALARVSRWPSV
How it was run: (§1)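 Rats given test drug s.c. in the neck as hydrochloride (5 mL/kg), not reserpine-pretreated; 30 min later NSD 1015 (60 mg/kg, i.e. 287 μmol/kg sc), killed 30 min after that. Brain regions dissected. 5-HTP measured by ion-pair reversed-phase HPLC with electrochemical detection. Mean ± SEM, n = 15 controls, 3–5 per dose; ANOVA with Dunnett's t test vs controls.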

Rattus norvegicus [2] = test: No of rats exhibiting 5-HT motor syndrome tested in reserpinized rats at a subcutaneous dose of 3.2 umol/kg; 0 rats out of 5 showed activity; format: functional
[3] = target: T1, Tryptophan 5-hydroxylase 1 (Rattus norvegicus); test: Compound was tested for its effect on NSD 1015 induced accumulation of 5-HTP(ng/g) in rats in limbic system at a dosage of 10 umol/kg; format: functional, tissue-based; how it was run: as §1
Rattus norvegicus [4] = test: No of rats exhibiting 5-HT motor syndrome tested in reserpinized rats at a subcutaneous dose of 10 umol/kg; 4 rats out of 5 showed activity; format: functional
[5] = target: T1, Tryptophan 5-hydroxylase 1 (Rattus norvegicus); test: Compound was tested for its effect on NSD 1015 induced accumulation of 5-HTP(ng/g) in rats in corpus striatum at a dosage of 10 umol/kg; format: functional; how it was run: as §1
[6] = target: T1, Tryptophan 5-hydroxylase 1 (Rattus norvegicus); test: Compound was tested for its effect on NSD 1015 induced accumulation of 5-HTP(ng/g) in rats in limbic system at a dosage of 1.0 umol/kg; format: functional, tissue-based; how it was run: as §1
Rattus norvegicus [7] = test: No of rats exhibiting 5-HT motor syndrome tested in reserpinized rats at a subcutaneous dose of 1.0 umol/kg; o rats out of 3 showed activity; format: functional
[8] = target: T1, Tryptophan 5-hydroxylase 1 (Rattus norvegicus); test: Compound was tested for its effect on NSD 1015 induced accumulation of 5-HTP(ng/g) in rats in corpus striatum at a dosage of 32 umol/kg; format: functional, tissue-based; how it was run: as §1
[9] = target: T1, Tryptophan 5-hydroxylase 1 (Rattus norvegicus); test: Compound was tested for its effect on NSD 1015 induced accumulation of 5-HTP(ng/g) in rats in corpus striatum at a dosage of 1.0 umol/kg; format: functional; how it was run: as §1
[10] = target: T1, Tryptophan 5-hydroxylase 1 (Rattus norvegicus); test: Compound was tested for its effect on NSD 1015 induced accumulation of 5-HTP(ng/g) in rats in limbic system at a dosage of 3.2 umol/kg; format: functional, tissue-based; how it was run: as §1
[11] = target: T1, Tryptophan 5-hydroxylase 1 (Rattus norvegicus); test: Compound was tested for its effect on NSD 1015 induced accumulation of 5-HTP(ng/g) in rats in limbic system at a dosage of 32 umol/kg; format: functional, tissue-based; how it was run: as §1
[12] = target: T2, 5-hydroxytryptamine receptor 1A (Rattus norvegicus, UniProt P19327); test: Concentration of compound required to inhibit cortical 5-hydroxytryptamine 1A receptor binding sites in rat brain was evaluated; format: tissue-based
T2 sequence (P19327 whole entry): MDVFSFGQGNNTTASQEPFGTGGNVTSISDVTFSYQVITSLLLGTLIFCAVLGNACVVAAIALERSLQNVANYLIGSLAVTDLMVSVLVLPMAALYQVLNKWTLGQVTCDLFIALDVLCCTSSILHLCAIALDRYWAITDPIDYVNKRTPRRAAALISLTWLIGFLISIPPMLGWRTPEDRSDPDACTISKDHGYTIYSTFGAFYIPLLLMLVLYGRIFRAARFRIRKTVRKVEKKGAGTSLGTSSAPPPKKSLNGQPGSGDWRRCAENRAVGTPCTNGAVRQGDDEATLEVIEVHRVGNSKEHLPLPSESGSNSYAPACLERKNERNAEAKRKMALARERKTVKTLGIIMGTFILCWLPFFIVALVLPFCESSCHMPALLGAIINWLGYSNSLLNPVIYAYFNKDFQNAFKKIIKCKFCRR

[13] = target: T1, Tryptophan 5-hydroxylase 1 (Rattus norvegicus); test: Compound was tested for its effect on NSD 1015 induced accumulation of 5-HTP(ng/g) in rats in corpus striatum at a dosage of 3.2 umol/kg; format: functional; how it was run: as §1
[14] = target: T1, Tryptophan 5-hydroxylase 1 (Rattus norvegicus); test: Compound was tested for its effect on NSD 1015 induced accumulation of 5-HTP in rats corpus striatum at a dosage of 10 umol/kg; format: functional, tissue-based; how it was run: as §1
Rattus norvegicus [15] = test: No of rats exhibiting 5-HT motor syndrome tested in reserpinized rats at a subcutaneous dose of 3.2 umol/kg; 0 rats out of 3 showed activity; format: functional
[16] = target: T1, Tryptophan 5-hydroxylase 1 (Rattus norvegicus); test: Compound was tested for its effect on NSD 1015 induced accumulation of 5-HTP in rats in corpus striatum at a dosage of 32 umol/kg; format: functional, tissue-based; how it was run: as §1
Rattus norvegicus [17] = test: No of rats exhibiting 5-HT motor syndrome tested in reserpinized rats at a subcutaneous dose of 10 umol/kg; 0 rats out of 3 showed activity; format: functional
Rattus norvegicus [18] = test: No of rats exhibiting 5-HT motor syndrome tested in reserpinized rats at a subcutaneous dose of 32 umol/kg; 4 rats out of 4 showed activity; format: functional
Rattus norvegicus [19] = test: No of rats exhibiting 5-HT motor syndrome tested in reserpinized rats at a subcutaneous dose of 32 umol/kg; 0 rats out of 4 showed activity; format: functional
[20] = target: T1, Tryptophan 5-hydroxylase 1 (Rattus norvegicus); test: Compound was tested for its effect on NSD 1015 induced accumulation of 5-HTP(ng/g) in rats in corpus striatum at a dosage of 100 umol/kg; format: functional, tissue-based; how it was run: as §1
Rattus norvegicus [21] = test: No of rats exhibiting 5-HT motor syndrome tested in reserpinized rats at a subcutaneous dose of 10 umol/kg; 0 rats out of 2 showed activity; format: functional
Rattus norvegicus [22] = test: No of rats exhibiting 5-HT motor syndrome tested in reserpinized rats at a subcutaneous dose of 100 umol/kg; 4 rats out of 4 showed activity; format: functional
[23] = target: T1, Tryptophan 5-hydroxylase 1 (Rattus norvegicus); test: Compound was tested for its effect on NSD 1015 induced accumulation of 5-HTP(ng/g) in rats in limbic system at a dosage of 100 umol/kg; format: functional, tissue-based; how it was run: as §1
[24] = target: T1, Tryptophan 5-hydroxylase 1 (Rattus norvegicus); test: Compound was tested for its effect on NSD 1015 induced accumulation of 5-HTP in rats in corpus striatum at a dosage of 3.2 umol/kg; format: functional; how it was run: as §1
Rattus norvegicus [25] = test: No of rats exhibiting 5-HT motor syndrome tested in reserpinized rats at a subcutaneous dose of a. 0.1 umol/kg; 0 rats out of 4 showed activity; format: functional
[26] = target: T1, Tryptophan 5-hydroxylase 1 (Rattus norvegicus); test: Compound was tested for its effect on NSD 1015 induced accumulation of 5-HTP(ng/g) in rats in limbic system at a dosage of 0.10 umol/kg; format: functional, tissue-based; how it was run: as §1
[27] = target: T1, Tryptophan 5-hydroxylase 1 (Rattus norvegicus); test: Compound was tested for its effect on NSD 1015 induced accumulation of 5-HTP(ng/g) in rats in corpus striatum at a dosage of 0.032 umol/kg; format: functional; how it was run: as §1
Rattus norvegicus [28] = test: No of rats exhibiting 5-HT motor syndrome tested in reserpinized rats at a subcutaneous dose of 0.32 umol/kg; 4 rats out of 4 showed activity; format: functional
[29] = target: T1, Tryptophan 5-hydroxylase 1 (Rattus norvegicus); test: Compound was tested for its effect on NSD 1015 induced accumulation of 5-HTP(ng/g) in rats in limbic system at a dosage of 0.32 umol/kg; format: functional, tissue-based; how it was run: as §1
[30] = target: T1, Tryptophan 5-hydroxylase 1 (Rattus norvegicus); test: Compound was tested for its effect on NSD 1015 induced accumulation of 5-HTP in rats in corpus striatum at a dosage of 0.32 umol/kg; format: functional, tissue-based; how it was run: as §1
[31] = target: T1, Tryptophan 5-hydroxylase 1 (Rattus norvegicus); test: Compound was tested for its effect on NSD 1015 induced accumulation of 5-HTP(ng/g) in rats in limbic system at a dosage of 0.032 umol/kg; format: functional; how it was run: as §1
[32] = target: T1, Tryptophan 5-hydroxylase 1 (Rattus norvegicus); test: Compound was tested for its effect on NSD 1015 induced accumulation of 5-HTP in rats corpus striatum at a dosage of 0.10 umol/kg; format: functional, tissue-based; how it was run: as §1

CCN(CC)[C@H]1CCc2cccc(O)c2C1
ED50 [1]: 3 µmol/kg | Activity (Rattus norvegicus [2]): 0 | Activity [3]: 86 ng/g | Activity (Rattus norvegicus [4]): 4 | Activity [5]: 55 ng/g | Activity [6]: 135 ng/g | Activity (Rattus norvegicus [7]): 0 | Activity [8]: 46 ng/g | Activity [9]: 85 ng/g | Activity [10]: 107 ng/g | Activity [11]: 74 ng/g | IC50 [12]: 0.114 µM | Activity [13]: 74 ng/g

CCCCN(CCCC)[C@H]1CCc2cccc(O)c2C1
ED50 [1]: 5 µmol/kg | Activity [14]: 52 ng/g | Activity [3]: 95 ng/g | Activity (Rattus norvegicus [15]): 0 | Activity [16]: 45 ng/g | Activity (Rattus norvegicus [17]): 0 | Activity (Rattus norvegicus [18]): 4 | Activity [10]: 168 ng/g | Activity [11]: 112 ng/g | IC50 [12]: 0.0462 µM | Activity [13]: 90 ng/g

CN(C)[C@H]1CCc2cccc(O)c2C1
ED50 [1]: 20 µmol/kg | Activity (Rattus norvegicus [19]): 0 | Activity [3]: 162 ng/g | Activity [20]: 45 ng/g | Activity (Rattus norvegicus [21]): 0 | Activity [5]: 69 ng/g | Activity (Rattus norvegicus [22]): 4 | Activity [23]: 85 ng/g | Activity [8]: 66 ng/g | Activity [24]: 107 ng/g | Activity [10]: 178 ng/g | Activity [11]: 128 ng/g | IC50 [12]: 0.675 µM

CCCN(CCC)[C@@H]1CCc2cccc(O)c2C1
ED50 [1]: 0.1 µmol/kg | Activity (Rattus norvegicus [25]): 0 | Activity [26]: 119 ng/g | Activity [27]: 87 ng/g | Activity (Rattus norvegicus [28]): 4 | Activity [29]: 86 ng/g | Activity [30]: 52 ng/g | Activity [31]: 163 ng/g | Activity [32]: 78 ng/g
